HTRA1 inh: inhibitors of human serine peptidase HTRA1 | recombinant HTRA1, FP-rhodamine activity-based probe, fluorescence polarization | inhibition, % at 5.96 µM | Q92743 | 0.5% of 340,000 active; in the data active = inhibition above about 36%;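 also: 0% = enzyme with DMSO and 100% = wells lacking enzyme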
PAD4 inh: inhibitors of human PAD4; 0.41% of 330,000 active; Q9UM07; recombinant PAD4, RCA probe fluorescence polarization; inhibition, % at 6.36 µM;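 active = percent inhibition above a cutoff equal to the mean of all tested compounds plus 3 SD, cut at about 15% in these data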;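 also: 0% = PAD4 with RCA probe and DMSO and 100% = probe without PAD4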
PRMT1 FP inh: PRMT1 (human) inhibition, primary screen | recombinant PRMT1, activity-based probe fluorescence polarization | 1.3% of 370,000 active | Q99873 | inhibition, % at 2.79 µM;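 active = inhibition above about 21% made by adding two undisclosed values, limit read from the data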
mABHD4 FP: inhibitors of mouse ABHD4; purified mABHD4, FP-Rh probe fluorescence polarization; AID 720543; inhibition, % at 8.92 µM; 0.54% of 370,000 active;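 active = inhibition exceeding the mean over every tested compound plus 3 SD, cut at about 30% in these data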;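 also: 0% = plate median of compound wells and 100% = S159A mutant with DMSO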
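Doses – 8.92 µM, single dose · Material – wild-type mouse ABHD4 protein · Replication – single well per compound (singlicate) · Measure – percent inhibition of probe binding, normalized to plate controls · Schedule – 45 min compound pre-incubation plus 60 min probe step, 25 °C · Detection – fluorescence polarization with parallel and perpendicular emission, 525/598 nm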
SIAE primary: human SIAE inhibition, primary screen; inhibition, % at 9.66 µM; SIAE FP-Rh probe binding, fluorescence polarization; 0.69% of 370,000 active;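 active = inhibition above a cutoff: mean of compounds within the control limits plus 3 SD of those, cut at about 17% in these data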;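 also: 0% = plate median of compound wells and 100% = probe without SIAE protein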
Target sequence (Q9HAT2 whole entry, looked up): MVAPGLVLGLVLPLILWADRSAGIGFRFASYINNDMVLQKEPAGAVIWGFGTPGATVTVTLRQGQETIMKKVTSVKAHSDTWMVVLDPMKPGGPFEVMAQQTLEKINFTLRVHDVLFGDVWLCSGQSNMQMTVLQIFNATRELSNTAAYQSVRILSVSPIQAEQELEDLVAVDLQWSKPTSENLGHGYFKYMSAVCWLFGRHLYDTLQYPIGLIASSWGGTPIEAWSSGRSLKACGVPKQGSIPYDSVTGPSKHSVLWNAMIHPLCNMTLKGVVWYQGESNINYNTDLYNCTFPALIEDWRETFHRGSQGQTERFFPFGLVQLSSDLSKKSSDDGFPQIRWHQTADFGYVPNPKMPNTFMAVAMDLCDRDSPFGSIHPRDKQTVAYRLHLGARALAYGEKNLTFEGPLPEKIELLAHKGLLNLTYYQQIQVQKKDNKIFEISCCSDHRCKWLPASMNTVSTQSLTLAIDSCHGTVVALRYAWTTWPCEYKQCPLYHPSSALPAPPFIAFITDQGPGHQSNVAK
TCR-CD3 inh: inhibitors of human TCR-CD3 interaction | TAMRA-labeled TCR probe fluorescence, biochemical | inhibition, % at 9.4 µM | 0.37% of 360,000 active; in the data active = inhibition above about 19%;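 also: recombinant mutant TCR 2C K166C tagged with TAMRA read by polarization; 0% = receptor in buffer alone and 100% = receptor with positive control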
PRMT1 confirm: PRMT1 (human) inhibition, FP confirmation; 42% of 3,300 active; shares compounds with PRMT1 FP inh; recombinant His-PRMT1, activity-based probe fluorescence polarization; inhibition, % at 2.79 µM;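 active = mean inhibition across replicates above the hit cutoff derived for the earlier primary screen, cut at about 22% in these data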
mABHD4 conf: ABHD4 (mouse) inhibition, FP confirmation. shares compounds with mABHD4 FP. purified mABHD4, FP-Rh probe fluorescence polarization. inhibition, % at 8.92 µM. 55% of 1,800 active;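 active = mean inhibition across replicates above the hit cutoff set in the primary screen, cut at about 30% in these data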;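 also: 0% = wild-type ABHD4 with DMSO and 100% = catalytically dead S159A mutant with DMSO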
* hit, by the source's call; · = no result shown. An excerpt weighted towards active compounds, which were near 2.9% of everything screened.

SMILES	HTRA1 inh	PAD4 inh	PRMT1 FP inh	mABHD4 FP	SIAE primary	TCR-CD3 inh	PRMT1 confirm	mABHD4 conf
CC1=C(O)C(=O)C(C2=C(O)C(=O)C(C)=C(O)C2=O)=C(O)C1=O	33	·	29*	40*	7	0	34*	38*
Cc1ccc(C(=O)NCCc2n[nH]c(=S)n2C)cc1	-3	-1	2	-1	1	-2	·	·
NS(=O)(=O)c1cccc2c1c([N+](=O)[O-])cc1nc(O)c(O)nc12	2	-5	26*	31*	0	8	27*	11
Cc1ccccc1Cn1cc(COC(=O)N(C)Cc2ccccc2)nn1	·	·	-1	-5	1	·	·	·
COc1cccc2sc(NN)nc12	28	3	17	92*	0	-2	·	44*
COC(=O)COc1ccc(C2Nc3c(Cl)ccc(C(=O)O)c3C3C=CCC32)cc1 (centres undefined)	28	-1	69*	36*	-7	16	29*	20
Cn1c(CNc2ccc(O)cc2)nc2ccccc21	5	1	39*	58*	8	10	-3	0
COC(=O)C1CN(C2CCCC2)CCS(=O)(=O)N1Cc1cn(Cc2ccc(F)cc2)nn1 (centres undefined)	·	·	-4	-1	-1	·	·	·
COc1ccc(OC)c(C2Nc3c(Cl)ccc(C(=O)O)c3C3C=CCC32)c1 (centres undefined)	16	-3	46*	47*	6	0	28*	22
O=C(NCc1ccc(F)cc1)c1ccccc1OCc1ccccc1	-25	-1	-2	-8	-1	-6	·	·
c1ccc(CNc2nc(NCC3CC3)nc3cc(-c4ccccc4)sc23)cc1	·	·	6	11	10	-7	·	·
Cc1ccc(-c2csc(NS(=O)(=O)c3cccc(F)c3)n2)o1	15	-5	54*	30*	-12	6	21	26
CCC(=O)OCCNc1cc(Sc2nc3ccccc3[nH]2)c2nonc2c1[N+](=O)[O-]	3	-10	84*	14	-7	4	76*	·
CC1(C)Cc2c(ccc3ccccc23)/C(=C/C(=O)N2CCCCC2)N1	-20	-9	-2	2	-5	-4	·	·
Cc1csc(N=Cc2ccc([N+](=O)[O-])o2)n1	32	·	23*	30*	16	9	·	14
O=C([C@@H]1C[C@H]1c1ccccc1)N1CC[C@H]2[C@H](CCCN2Cc2ccc(F)cc2)C1	·	·	0	-4	0	·	·	·
O=C1C(=O)c2ccccc2C(O)=C1CC=C(Cl)Cl	15	·	11	38*	1	0	·	17
C(=C\c1ccccc1)/CN1CCN(C(c2ccccc2)c2ccccc2)CC1	-6	-5	-1	95*	2	0	·	4
CC(C)N1CC2(CC(c3ccccc3C(F)(F)F)=NO2)CN1C(=O)c1ccc(C(C)(C)C)cc1 (centres undefined)	-27	·	6	53*	-7	-5	·	43*
COc1c2occc2cc2ccc(=O)oc12	-6	-6	0	-3	-2	7	·	·
O=C1CCC2(CCC(c3ccccc3)CC2)N1CC[C@@H](O)c1ccccc1 (some centres undefined)	·	·	-1	1	9	·	·	·
O=C(CSc1nc2ccccc2nc1N1CCOCC1)NCc1ccc(Cl)cc1Cl	·	·	-3	4	-2	·	·	·
CCSc1nnc(NC(=O)CSc2sc3c(O)cc(=O)[nH]c3c2C#N)s1	-15	-4	27*	-16	-40	14	10	·
O=C(NCc1ccc(Cl)cc1)OCCN1C(=O)CCC12CCC(c1ccccc1)CC2 (centres undefined)	·	·	-1	7	5	·	·	·
O=C(Cc1ccc([N+](=O)[O-])cc1)N1CCN(c2ccc([N+](=O)[O-])cc2)CC1	-6	-4	1	0	-1	-1	·	·
SMILES	HTRA1 inh	PAD4 inh	PRMT1 FP inh	mABHD4 FP	SIAE primary	TCR-CD3 inh	PRMT1 confirm	mABHD4 conf
COC(=O)[C@]12C[C@H](CC(=O)NCCCN3CCCC3=O)C(=O)N(Cc3cccc4ccccc34)C1=C[C@H](C(C)(C)C)O[C@@H]2C	·	·	8	-2	-1	·	·	·
CCCc1ccc(-c2cc(NC(=O)Cc3c(C)[nH]c4ccccc34)ccc2Nc2cccnc2)cc1	·	·	-2	25	9	-3	·	·
CCN(c1ccccc1)S(=O)(=O)c1ccc(C(=O)Nc2ccncc2)cc1	-17	-2	-7	-19	-4	2	·	·
C[n+]1cc(C(O)(c2ccccc2)c2ccccc2)n2ccccc21	·	·	0	-2	2	·	·	·
CCCC[C@@H]1C(=O)N2N=C(c3ccccc3)c3ccccc3[C@H]2N2N=C(c3ccccc3)c3ccccc3[C@@H]12	·	·	-2	2	7	·	·	·
O=C(O)c1ccc(N/N=C/c2ccc(-c3ccccc3Cl)o2)cc1	-2	0	2	40*	14	0	·	46*
OCCN1CCN(C(=S)c2ccc(Cl)cc2)CC1	4	-1	32*	-1	6	3	40*	·
O=C(O)c1ccc(NS(=O)(=O)c2ccc3c(c2)C2C=CCC2C(c2ccccc2F)N3)cc1 (centres undefined)	22	·	47*	42*	6	-1	13	26
O=[N+]([O-])c1ccc(NN=Cc2ccc(O)cc2O)nc1	20	·	1	30*	8	1	·	30*
O=Cc1cc(OCc2ccccc2)ccc1[B-](F)(F)F	0	·	-7	45*	8	5	·	43*
COc1cc(/C=C2/C(=O)NN(c3ccc(C)c(Cl)c3)C2=O)cc([N+](=O)[O-])c1O	30	·	28*	63*	-2	-3	16	56*
O=c1[nH]c2ccc(Cl)cc2c(O)c1Cc1ccccc1	3	-1	-2	-3	9	-5	·	·
S=C(Nc1ccc(Cl)c(Cl)c1)Nc1nnc(-c2ccncc2)s1	·	·	-1	-11	-1	·	·	·
